From PubChem
V-ATPase pH – regulators of yeast V-ATPase proton transport; AID 504577; 350,000 tested, 0.37% active; response, % at 10 µM; S. cerevisiae, pHLuorin cytosolic pH fluorescence; in the data active = response mostly above about 7.3%, no sharp cut-off; inactive = mostly below about 5.4%; note: actives read high
NRP1-CendR mod – NRP-1/CendR interaction modulation; inhibition, % at 25 µM; 360,000 tested, 0.85% active; FAM-RPARPAR peptide binding to NRP-1, fluorescence polarization;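 active = inhibition or corrected inhibition above about 18%, plus a signal ratio from 0.5 to 1.5, limit read from the data, passing the limit was not always enough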
Target sequence (O14786 whole entry, looked up): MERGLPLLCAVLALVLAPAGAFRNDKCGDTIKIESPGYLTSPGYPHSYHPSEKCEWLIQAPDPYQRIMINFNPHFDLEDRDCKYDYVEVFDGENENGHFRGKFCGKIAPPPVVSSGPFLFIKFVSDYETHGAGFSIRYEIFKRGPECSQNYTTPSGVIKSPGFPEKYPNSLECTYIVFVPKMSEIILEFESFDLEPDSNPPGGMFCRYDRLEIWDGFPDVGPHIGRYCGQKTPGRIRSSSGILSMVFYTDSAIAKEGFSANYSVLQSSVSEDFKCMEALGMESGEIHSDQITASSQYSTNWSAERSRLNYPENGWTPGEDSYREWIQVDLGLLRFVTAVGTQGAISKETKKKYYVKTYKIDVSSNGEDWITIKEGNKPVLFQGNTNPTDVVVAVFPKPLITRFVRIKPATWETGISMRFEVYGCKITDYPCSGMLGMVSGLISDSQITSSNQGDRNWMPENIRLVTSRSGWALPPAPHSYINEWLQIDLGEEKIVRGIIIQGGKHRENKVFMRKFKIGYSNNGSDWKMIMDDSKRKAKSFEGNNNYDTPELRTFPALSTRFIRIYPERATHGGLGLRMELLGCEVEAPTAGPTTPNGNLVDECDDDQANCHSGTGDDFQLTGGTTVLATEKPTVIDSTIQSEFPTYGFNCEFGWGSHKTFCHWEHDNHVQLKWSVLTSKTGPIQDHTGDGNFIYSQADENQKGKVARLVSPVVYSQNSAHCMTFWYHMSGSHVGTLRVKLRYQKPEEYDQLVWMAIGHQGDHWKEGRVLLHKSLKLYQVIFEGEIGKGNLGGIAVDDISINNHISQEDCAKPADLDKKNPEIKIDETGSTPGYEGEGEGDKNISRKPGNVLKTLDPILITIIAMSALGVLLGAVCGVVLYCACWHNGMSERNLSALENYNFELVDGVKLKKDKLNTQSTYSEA
Exocytosis inh – blocks lytic granule exocytosis. TALL-104 LAMP-1 surface exposure, flow cytometry; cells stimulated with thapsigargin and PMA. inhibition, % at 10 µM. 360,000 tested, 0.66% active. AID 651702;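 active = inhibition above about 55%, limit read from the data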
ASAP1 inh – blocks human ASAP1-stimulated Arf1 GTP hydrolysis; Q9ULH1; GDP FP detection; inhibition, % at 16.5 µM; 360,000 tested, 0.19% active; in the data active = inhibition above about 25%;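 note: 0% = vehicle with enzyme and substrate and 100% = no enzyme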
ARFGAP1 inhibitor – rat ARFGAP1 inhibition; inhibition, % at 16.5 µM; Arfgap1-stimulated ARF1 GTP hydrolysis, GDP FP detection; 360,000 tested, 0.26% active; Q62848;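 active = inhibition above a per-plate limit, mean inhibition of low control wells plus 3 SD, cut at about 25% in these data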;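 note: 0% = DMSO wells with enzyme and 100% = wells lacking Arfgap1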
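Repeats: one replicate per compound; assay system: rat Arfgap1 catalytic domain, aa 1-136; times: enzyme reaction 120 min at 25 °C after 20 min preincubation; detection: FP of antibody-bound GDP Alexa 633 tracer, ex 620/em 688 nm; benchmarks: high control wells lacking Arfgap1, low control full reaction with DMSO; reagent: human ARF1(Δ1-17)-GTP substrate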
The depositor's hits bear a star; . = no result shown. A selection: hits, their analogues and other compounds. The true share with any hit is near 2.2%.

SMILES	V-ATPase pH	NRP1-CendR mod	Exocytosis inh	ASAP1 inh	ARFGAP1 inhibitor
Cc1ccsc1CN(C)CC(=O)NCC(=O)Nc1ccc(F)c(F)c1F	2	7	-2	-4	9
NC(=O)c1nsc(C(=O)N(c2ccccc2F)C(C(=O)NCc2ccccc2)c2ccc(O)cc2)c1N (configuration not stated)	-51	9	39	2	10
COc1ccc(C(=S)N2CCOCC2)cc1OC(=O)c1cc([N+](=O)[O-])c(C)c([N+](=O)[O-])c1	-1	28*	2	2	-5
C=CCC[C@H](Cc1ccc(F)cc1)C(=O)OC[C@H](Cc1c[nH]c2ccccc12)NC(=O)[C@H](CC=C)CC(=O)N(CCO)Cc1ccccc1	6	-1	59*	-9	13
O=C1NC(=O)/C(=C\c2ccccc2OCc2ccc([N+](=O)[O-])cc2)N1	-1	-1	0	10	14
CC1C(=O)Nc2ccc(S(=O)(=O)NCCc3ccc(Cl)cc3)cc2NC1=O (configuration not stated)	-1	24*	11	3	2
CCc1ccc(/C=C2\SC(=S)N(CCCC(=O)N(CCO)c3ccccc3)C2=O)cc1	.	28*	40	12	8
O=C(NCc1ccc(OC(F)(F)F)cc1)C1CCC(=O)N(C2CC2)C1 (configuration not stated)	-2	15	-8	-2	2
CCOc1ccc(N(CC(=O)NCc2ccccc2)S(=O)(=O)c2ccc(C)cc2)cc1	3	7	41	-4	1
CC(C)(COC(=O)c1ccccc1)N1CC2CCC(C1)O2	19*	-7	-11	-4	-2
Cc1ccc(CNC(=O)c2nnn(CC(=O)Nc3cccc(C)c3C)c2N)cc1	0	-7	16	-4	8
Cn1nc(-c2ccc(N3CCOCC3)c(NS(=O)(=O)c3ccc(Cl)cc3)c2)c2ccccc2c1=O	1	26*	55	-1	2
Cc1ccc(S(=O)(=O)/N=C2\C(=O)c3ccccc3C([O-])=C2n2cc[n+](CCC(C)C)c2)cc1	-2	31*	-6	.	.
COc1cc2c(cc1OC)[C@](C)(c1ccccc1)C[C@@H]2NCC=C(C)C	.	.	.	24	6
CCN(CCCNC(=O)CNC(=O)c1nn(-c2ccc(OC)cc2OC)c(=O)c2ccccc12)c1cccc(C)c1	-1	25*	5	-5	7
CS(=O)(=O)c1ccc(OCCCN2CCC(C(O)(c3ccccc3)c3ccccc3)CC2)cc1	.	.	.	-12	4
Cc1ccc(S(=O)(=O)/N=C2/C=C(Sc3ncn[nH]3)C(=O)c3ccccc32)cc1	-10	13	108*	.	.
COC(=O)[C@]12C[C@H](CC(=O)NCc3ccccc3)C(=O)N(Cc3ccccc3)C1=C[C@H](C(C)C)O[C@@H]2C1CC1	.	.	.	-3	4
Cc1[nH][nH]c(=O)c1C(c1ccc(-c2ccc(C(=O)O)cc2)o1)c1c(C)[nH][nH]c1=O	2	-18	-3	-5	28*
COC(=O)C1N[C@@H]([C@@H](NC(=O)COc2ccccc2)C(=O)NCc2ccccc2)SC1(C)C (some centres not stated)	-4	32*	-4	-3	-6
Cn1nnnc1SCC(=O)c1ccco1	1	19*	10	-2	7
O=C(C(=O)N1CCC(CNS(=O)(=O)c2ccc(OC(F)(F)F)cc2)CC1)c1cc2ccccc2o1	.	.	.	-3	0
CCO[C@@H]1c2c(ccc3ccc(=O)oc23)OC(C)(C)[C@@H]1O	0	32*	-6	14	12
Cc1nnc2n1NC(c1ccc(Cl)cc1)C(C(=O)N1CCC(C)CC1)S2 (configuration not stated)	3	23*	-4	-5	1
Cc1cccc(N(CC(=O)NCc2ccc(F)cc2)C(=O)c2csnn2)c1C	-2	20*	1	5	3
SMILES	V-ATPase pH	NRP1-CendR mod	Exocytosis inh	ASAP1 inh	ARFGAP1 inhibitor
CCN(C(=O)COC(=O)c1nc(Cl)ccc1Cl)C1CCS(=O)(=O)C1 (configuration not stated)	0	6	-1	3	18
O=C(NC(C(=O)N1CCCC1C(=O)NC1CCCC1)c1ccccc1)c1cccs1 (configuration not stated)	.	.	.	4	-5
CC(=O)Oc1ccc(N(C(C)=O)S(=O)(=O)c2ccc(Cl)cc2)c2ccccc12	18*	6	12	15	-3
Cc1ccc(C)c(NC(=O)c2cc(-c3ccccc3)nn2-c2ccccc2)c1	-1	-15	2	4	15
O=C(N[C@H](C(=O)N1CCC[C@H]1C(=O)NCCc1ccccc1Cl)C1CCCCC1)C1CC1	.	.	.	-6	7
CCC(C)CN1C(=O)CSCC1(C)C(=O)NC(C)C (configuration not stated)	.	11	-3	4	-4
